Measurements published in ChEMBL document CHEMBL4392869, “Possible Biosynthetic Products and Metabolites of Kainic Acid from the Red Alga Digenea simplex and Their Biological Activity” (J Nat Prod, 2019).

Tests used:
Type in all cases: organism-based
Settings in all cases: in vivo, icv_or_intrathecal
[1] = Toxicity in ddY mouse assessed as death time at 2.2 nmol dosed via intracerebroventricular injection
How it was run: (§1)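 Male ddY mice (11−13 g, 3 weeks old), three per compound. Doses, quantified by LC-MS against a weighed standard, were given in 10 μL water, injected slowly over 5 s into the ventricle: 2 mm lateral to the skull midline, 3 mm rostral to the anterior ear-base line, 3 mm deep. Water served as vehicle control. Death time and behavioural symptoms were recorded.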

[2] = Toxicity in ddY mouse assessed as induction of adverse symptoms at 2.2 nmol dosed via intracerebroventricular injection; how it was run: as §1
[3] = Toxicity in ddY mouse assessed as death time at 4.4 nmol dosed via intracerebroventricular injection; how it was run: as §1
[4] = Toxicity in ddY mouse assessed as induction of adverse symptoms at 4.4 nmol dosed via intracerebroventricular injection; how it was run: as §1
[5] = Toxicity in ddY mouse assessed as induction of scratching at 2.2 nmol dosed via intracerebroventricular injection; how it was run: as §1
[6] = Toxicity in ddY mouse assessed as induction of spasms at 2.2 nmol dosed via intracerebroventricular injection; how it was run: as §1
[7] = Toxicity in ddY mouse assessed as induction of sudden jumping at 2.2 nmol dosed via intracerebroventricular injection; how it was run: as §1
[8] = Toxicity in ddY mouse assessed as death time at 1.1 nmol dosed via intracerebroventricular injection; how it was run: as §1
[9] = Toxicity in ddY mouse assessed as induction of scratching at 1.1 nmol dosed via intracerebroventricular injection; how it was run: as §1
[10] = Toxicity in ddY mouse assessed as induction of spasms at 1.1 nmol dosed via intracerebroventricular injection; how it was run: as §1
[11] = Toxicity in ddY mouse assessed as induction of sudden jumping at 1.1 nmol dosed via intracerebroventricular injection; how it was run: as §1

C=C(C)[C@]1(O)CN[C@H](C(=O)O)[C@H]1CC(=O)O
Activity [1]: Non-Toxic
Activity [2]: Non-Toxic

CC(C)=CCN[C@H](C(=O)O)[C@H](O)CC(=O)O (relative stereo)
Activity [3]: Non-Toxic
Activity [4]: Non-Toxic

C=C(C)[C@@]1(O)CN[C@H](C(=O)O)[C@H]1CC(=O)O
Activity [1]: Non-Toxic
Activity [5]: Toxic
Activity [6]: Toxic
Activity [7]: Toxic

CC(C)=CCN[C@@H](CCC(=O)O)C(=O)O
Activity [3]: Non-Toxic
Activity [4]: Non-Toxic

C=C(C)[C@H]1CN[C@H](C(=O)O)[C@H]1CC(=O)O [KAINIC ACID]
Time [8]: 15 to 30 min
Activity [9]: Toxic
Activity [10]: Toxic
Activity [11]: Toxic
